Usually pIC50 stands for −log10 of the IC50, conventionally taken in molar units. What is called pKi is −log10 of the Ki, conventionally taken in molar units. Read a low pKi as a large Ki.

The target in assay [1] is T1, Peptidyl-prolyl cis-trans isomerase FKBP1A (Homo sapiens, UniProt P62942). Put plainly: Inhibition of PPIase activity of human FKBP12 expressed in Escherichia coli by spectrophotometry. The method in brief:
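Chymotrypsin-coupled PPIase assay using 20 nM FKBP12 and 40 μM succinyl-Ala-Phe-Pro-Phe-4-nitroanilide. Enzyme and substrate preincubated with or without various inhibitor concentrations for 4 min at 10 °C in 35 mM HEPES/NaOH, pH 7.8.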

Assay [2] addresses Outer membrane protein MIP (Legionella pneumophila, UniProt Q70YI1).
In assay [3] the test system is Legionella pneumophila. Put plainly: Antibacterial activity against wild type Legionella pneumophila Philadelphia-1 JR32 infected in human U937 cells at 50 uM after 24 to 48 hrs. The assay is classed as functional, organism-based. Conditions: U-937. In short, it runs like this: (§1)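 U937 macrophage-like cells infected at MOI 10, with or without 50 μM compound kept present throughout incubation. Extracellular bacteria killed with gentamicin 2 h post-infection. Infection samples plated on BCYE agar for CFU counts immediately and after 24 and 48 h.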

Assay [4] concerns the target T1, Peptidyl-prolyl cis-trans isomerase FKBP1A. In words: Inhibition of FKBP12.
Another assay concerns Escherichia coli. Put plainly: Antibacterial activity against Escherichia coli HB101 infected in human U937 cells at 50 uM after 24 to 48 hrs. The assay is classed as functional, cell-based. Conditions: U-937. In short, it runs like this: as §1
Assay [5] deals with Legionella pneumophila. Put plainly: Antibacterial activity against MIP protein-deficient Legionella pneumophila JR32-2 infected in human U937 cells at 50 uM after 24 to 48 hrs. The class given is functional, organism-based. In short, it runs like this:
as §1

SMILES strings stand for the structures. pIC50, pKi: −log10 of the molar value. Calls of active or inactive are those of the source. The rule behind the calls is not given here. Bounds are passed on as bounds.

Outer membrane protein MIP, sequence (Q70YI1 21-233 limits assumed): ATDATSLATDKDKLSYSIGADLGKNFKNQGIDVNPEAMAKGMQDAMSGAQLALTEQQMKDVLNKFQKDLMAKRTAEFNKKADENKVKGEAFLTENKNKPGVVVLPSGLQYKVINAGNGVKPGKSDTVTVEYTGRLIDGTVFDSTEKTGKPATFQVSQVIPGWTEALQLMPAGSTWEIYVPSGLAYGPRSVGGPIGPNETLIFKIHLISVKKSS
T1 sequence (P62942 whole entry): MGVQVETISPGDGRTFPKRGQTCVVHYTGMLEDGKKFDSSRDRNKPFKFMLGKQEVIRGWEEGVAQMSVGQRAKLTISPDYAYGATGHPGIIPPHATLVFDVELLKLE

With `CCOC(=O)C1CCCCN1S(=O)(=O)c1ccccc1` (stereo not drawn), the pIC50 in assay [1] is 5.51; in assay [2], below 4.00.
As for `CCOC(=O)C1CCCCN1C(=O)C(=O)C(C)CC` (stereo not drawn), the values for the pIC50 in assay [1] and in assay [2] were below 4.52 and below 4.00, respectively.
The corresponding values for `CCC(C)C(=O)C(=O)N1CCCCC1C(=O)OC(CCc1ccccc1)c1ccccc1` (stereo not drawn) are below 4.52 and below 4.00.
In the case of `O=C(OCCCc1cccnc1)C1CCCCN1S(=O)(=O)c1cccc([N+](=O)[O-])c1` (stereo not drawn), the negative-log IC50 (pIC50) in assay [1] is 6.82; in assay [2], 4.49.
In the case of `CCOC(=O)C1CCCCN1S(=O)(=O)c1cccc([N+](=O)[O-])c1` (stereo not drawn), the pIC50 in assay [1] is 5.55; in assay [2], below 4.00.
Consider `COc1cc(CCCOC(=O)[C@@H]2CCCCN2S(=O)(=O)Cc2ccccc2)cc(OC)c1OC`, for which, in the assay with Legionella pneumophila [3], the outcome was inactive. The pKi in assay [4] was 6.64. The same compound gave a negative-log IC50 (pIC50) in assay [1] of 6.70.
Consider `CCC(C)C(=O)C(=O)N1CCCCC1C(=O)OCCCc1cc(OC)c(OC)c(OC)c1` (stereo not drawn), for which the values for the pIC50 in assay [1] and in assay [2] were 5.38 and below 4.00, respectively.
The corresponding values for `COc1cc(CCCOC(=O)C2CCCCN2S(=O)(=O)c2cccc(N)c2)cc(OC)c1OC` (stereo not drawn) are 6.59 and below 4.00.
The corresponding values for `COc1cc(CCCOC(=O)C2CCCCN2S(=O)(=O)c2cccc([N+](=O)[O-])c2)cc(OC)c1OC` (stereo not drawn) are 7.15 and below 4.00.
Regarding `COc1cc(CCCOC(=O)C2CCCCN2S(=O)(=O)Cc2ccccc2)cc(OC)c1OC` (racemic), in assay [1], the negative logarithm of the IC50 (pIC50) is 6.70.
Consider `CCOC(=O)C1CCCCN1S(=O)(=O)Cc1ccccc1` (stereo not drawn), for which the results for the pIC50 in assay [1] and in assay [2] were 5.59 and 4.06, respectively.
The corresponding values for `Nc1cccc(S(=O)(=O)N2CCCCC2C(=O)OCCCc2cccnc2)c1` (stereo not drawn) are 6.49 and below 4.00.
Regarding `CO[C@H]1C[C@@H]2CC[C@@H](C)[C@@](O)(O2)C(=O)C(=O)N2CCCC[C@H]2C(=O)O[C@H]([C@H](C)C[C@@H]2CC[C@@H](O)[C@H](OC)C2)CC(=O)[C@H](C)/C=C(\C)[C@@H](O)[C@@H](OC)C(=O)[C@H](C)C[C@H](C)/C=C/C=C/C=C/1C`, the result in the assay with Legionella pneumophila [3], in the assay on Escherichia coli and in the assay with Legionella pneumophila [5] was Active.
Turning to `COc1cc(CCCOC(=O)C2CCCCN2S(=O)(=O)c2ccccc2)cc(OC)c1OC` (stereo not drawn), the negative-log IC50 (pIC50) in assay [1] was 6.92.
